# Results from different studies.
# Protocols differ between the studies behind these lines.
Compound,test,system,setting,quantity,value
NC(=O)[C@@H]1CC(F)(F)CN1C(=O)c1ccc(N2CC(F)(F)C2)c(OCC2CC2)n1,metabolic stability,"human, hepatocytes",,hepatocyte CLint,14 µL/min/10⁶ cells
Nc1nc2[nH]cc(CCc3ccc(C(=O)N[C@@H](CCC(=O)O)C(=O)O)cc3)c2c(=O)[nH]1,,"human, plasma","intravenous, 500 mg/m², patients",clearance,81.7 mL/min
C[C@H]1COCCN1c1nc(NCc2cccnc2C(F)(F)F)c2cccnc2n1,metabolic stability,"rat, hepatocytes",,hepatocyte CLint,5 µL/min/10⁶ cells
COc1ccnc(C(=O)N[C@H]2COC(=O)[C@H](Cc3ccccc3)[C@@H](OC(=O)C(C)C)[C@H](C)OC2=O)c1OCOC(=O)C(C)C,,rat,oral,LD50,> 2000 mg/kg
N=c1c2c(-c3ccccc3)c(-c3ccccc3)n(Cc3ccccc3)c2ncn1[C@H]1CC[C@H](O)CC1,metabolic stability,"Sprague-Dawley rat, hepatocytes",1 µM,scaled CLint,19 mL/min/kg
Cc1c(C(=O)Nc2ccc(OC(F)(F)F)cc2)nc(-c2ccc(Cl)cc2Cl)n1-c1ccc(OS(=O)(=O)CCC(F)(F)F)cc1,shake flask,aqueous buffer,pH 7.4,logD,> 4
NCCCNCCCCNCCCNc1cc2nc(-c3ccccc3Cl)[nH]c(=O)c2cc1F,,male Sprague-Dawley rat,oral,LD50,> 1000 mg/kg
C=CCNc1c(O)cc2c(O)c1C[C@@H](C)C[C@H](OC)[C@H](O)[C@@H](C)/C=C(\C)[C@H](OC(N)=O)[C@@H](OC)/C=C\C=C(/C)C(=O)N2,,"human, plasma","intravenous, 400 mg/m², patients, infusion",clearance,1630 mL/min
Cc1cc(C)nc(Nc2ncc(C(=O)NCCc3c(C)[nH]c4ccccc34)cn2)c1,metabolic stability,"rat, liver microsomes",1 µM,microsomal CLint,185 µL/min/mg
